# Measurements published in ChEMBL document CHEMBL1155228, “Novel triazole ribonucleoside down-regulates heat shock protein 27 and induces potent anticancer activity on drug-resistant pancreatic cancer” (J Med Chem, 2009).
# Activity calls are given as the source filed them. No cut-off for these calls is given here.
# Columns and labels:
# MIA PaCa-2 [1] = test: Inhibition of DNA synthesis in chemoresistant human MIAPaCa2 cells assessed as incorporation of [3H]thymidine into DNA after 4 hrs by liquid scintillation counting; type: functional
# In short: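 MiaPaCa-2 cells seeded at 15 000/well and treated in exponential growth for 4 h, with gemcitabine as comparator. Then labelled with [³H]thymidine (10 μCi/mL) for 6 h at 37 °C, 5% CO₂. Cells harvested and incorporated radioactivity measured by liquid scintillation counting.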
# MIA PaCa-2 [2] = test: Inhibition of chemoresistant human MIAPaCa2 cell proliferation after 48 hrs by MTT assay; type: functional
# In short: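 MiaPaCa-2 cells in DMEM with 10% FBS seeded at 15 000/well and left to attach overnight. Medium replaced with fresh medium holding a range of concentrations, or medium alone; gemcitabine control. Incubated 48 h at 37 °C, 5% CO₂, and viable cells measured by MTT. Mean ± SE of three independent experiments.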
# MIA PaCa-2 [3] = test: Inhibition of Hsp27 protein expression in chemoresistant human MIAPaCa2 cells by alexa fluor 488 staining-based immunofluorescence assay; type: functional, cell-based
# In short: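 Treated and untreated MiaPaCa-2 cells fixed in 4% paraformaldehyde and permeabilized with 1% Triton. Incubated with mouse anti-Hsp27 monoclonal (1:500) overnight at 4 °C, blocked in BSA/PBS, then Alexa Fluor 488 secondary (1:750). Nuclei stained with DAPI for imaging.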
# MIA PaCa-2 [4] = test: Inhibition of Hsp27 mRNA expression in chemoresistant human MIAPaCa2 cells after 24 hrs by RT-PCR analysis; type: functional
# In short: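 MiaPaCa-2 cells treated 24 h. Total RNA isolated by TRIzol and reverse-transcribed. SYBR Green real-time PCR run with Hsp27 primers: 45 cycles of 95 °C 5 s, 57 °C 6 s, 72 °C 12 s, followed by a melting curve. Normalized to 18S rRNA; each sample in triplicate.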
# MIA PaCa-2 [5] = test: Induction of necrosis in chemoresistant human MIAPaCa2 cells assessed as cell membrane damage associated LDH release up to 300 um after 1 hr; type: functional
# In short: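 MiaPaCa-2 cells seeded at 15 000/well; 24 h later exposed to compound in DMSO for 1 h. LDH reaction mixture added 1:1 and incubated 10 min at 25 °C. Lysis buffer set as 100% release and medium as 0%. Result is released LDH over total cellular LDH; triplicate.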
# MIA PaCa-2 [6] = test: Induction of apoptosis in chemoresistant human MIAPaCa2 cells assessed as increase in caspase 3/7 activation after 48 hrs by […] relative to gemcitabine; type: functional
# In short: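 MiaPaCa-2 cells seeded at 15 000/well; 24 h later treated for 48 h, with gemcitabine and no-treatment controls. Apo-ONE homogeneous caspase-3/7 reagent added 1:1 to culture, containing fluorogenic Z-DEVD-R110 substrate. Incubated 30 min at room temperature, then fluorescence read. Triplicate.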
# MIA PaCa-2 [7] = test: Inhibition of Hsp27 protein expression in chemoresistant human MIAPaCa2 cells after 48 hrs by Western blotting; type: functional, cell-based
# In short: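 MiaPaCa-2 cells treated and harvested at 48 h. Lysates loaded at 15 μg protein and blotted with rabbit polyclonal anti-human Hsp27 (1:5000) and vinculin reference (1:2000). Detected by enhanced chemiluminescence and band intensities quantified against untreated control.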
# MIA PaCa-2 [8] = test: Induction of necrosis in chemoresistant human MIAPaCa2 cells up to 12 hrs by 7-aminoactinomycin D staining-based FACS analysis; type: functional
# In short: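 MiaPaCa-2 cells seeded at 500 000 per 6 cm dish and left overnight, then treated or left untreated for 3, 6 and 12 h. Stained with 7-AAD for 15 min at 25 °C, then read immediately by flow cytometry; triplicate.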
# MIA PaCa-2 [9] = test: Antitumor activity against human MIAPaCa2 cells xenografted in nude mouse assessed as reduction in tumor volume at 150 mg/kg, ip administered measured after 3 weeks; parameters: scale not given: the % may be the effect or the level left; settings: route intraperitoneal
# MIA PaCa-2 [10] = test: Induction of apoptosis in chemoresistant human MIAPaCa2 cells assessed as increase in DNA/histone nucleosome release after 48 hrs by ELISA relative to control; type: functional
# In short: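 MiaPaCa-2 cells seeded at 15 000/well for 24 h, then treated or left untreated for 48 h. Cells lysed after centrifugation at 200g. Supernatant put on streptavidin plate with biotin anti-histone and peroxidase anti-DNA antibodies, 2 h at room temperature. After washes, substrate added for 20 min and read at 405 nm. Expressed as fold increase in absorbance over control; triplicate.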
# MIA PaCa-2 [11] = test: Induction of apoptosis in chemoresistant human MIAPaCa2 cells assessed as increase in cell accumulation at sub-G1/G0 phase after 48 hrs by FACS analysis relative to control; type: functional
# In short: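 MiaPaCa-2 cells treated 48 h, with untreated and gemcitabine controls. Cells trypsinized, PBS-washed and fixed overnight at 4 °C in cold 70% ethanol. Treated with RNase (500 μg/mL) and stained with propidium iodide (50 μg/mL). Sub-G1/G0 fraction read by flow cytometry on 10⁶ cells; triplicate.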
# MIA PaCa-2 [12] = test: Induction of apoptosis in chemoresistant human MIAPaCa2 cells assessed as increase in caspase 3/7 activation after 48 hrs […] relative to control; type: functional
# Mus musculus [13] = test: Toxicity in nude mouse xenografted with human MIAPaCa2 cells assessed as normal growth and behavior at 150 mg/kg, ip administered measured after 3 weeks; settings: in vivo, 504 h
# Mus musculus [14] = test: Toxicity in nude mouse xenografted with human MIAPaCa2 cells assessed as weight loss at 150 mg/kg, ip administered measured after 3 weeks; settings: in vivo, 504 h
compound,measurement,setting,value
Nc1ccn([C@@H]2O[C@H](CO)[C@@H](O)C2(F)F)c(=O)n1 [GEMCITABINE],inhibition (INH),MIA PaCa-2 [1],>90%
same,inhibition (INH),MIA PaCa-2 [2],<30%
CCCCCc1ccc(CCc2nc(C(N)=O)n([C@@H]3O[C@H](CO)[C@@H](O)[C@H]3O)n2)cc1,inhibition,MIA PaCa-2 [2],inactive
CCCCCc1ccc(C#Cc2nc(C(N)=O)nn2[C@@H]2O[C@H](CO)[C@@H](O)[C@H]2O)cc1,inhibition,MIA PaCa-2 [2],inactive
CCCCCc1ccc(C#Cc2nc(C(N)=O)n(COCCO)n2)cc1,inhibition,MIA PaCa-2 [2],inactive
CCCCCc1ccc(-c2cn(-c3nc(C(N)=O)n([C@@H]4O[C@H](CO)[C@@H](O)[C@H]4O)n3)nn2)cc1,inhibition,MIA PaCa-2 [2],inactive
CCCCCc1ccc(-c2nc(C(N)=O)n([C@@H]3O[C@H](CO)[C@@H](O)[C@H]3O)n2)cc1,inhibition,MIA PaCa-2 [2],inactive
CCCCCC#Cc1nc(C(N)=O)n([C@@H]2O[C@H](CO)[C@@H](O)[C@H]2O)n1,inhibition,MIA PaCa-2 [2],inactive
CCCCCc1ccc(C#Cc2nc(C(N)=O)n([C@@H]3O[C@H](CO)[C@@H](O)[C@H]3O)n2)cc1,inhibition,MIA PaCa-2 [3],Active
same,inhibition,MIA PaCa-2 [1],inactive
same,inhibition (INH),MIA PaCa-2 [4],80%
same,Activity,MIA PaCa-2 [5],<2%
same,fold change (FC),MIA PaCa-2 [6],12
same,inhibition,MIA PaCa-2 [7],Active
same,Activity,MIA PaCa-2 [8],<2%
same,Activity,MIA PaCa-2 [9],50%
same,inhibition (INH),MIA PaCa-2 [2],80%
same,fold change (FC),MIA PaCa-2 [10],40
same,fold change (FC),MIA PaCa-2 [11],14
same,fold change (FC),MIA PaCa-2 [12],30
same,Activity,Mus musculus [13],Non-toxic
same,Activity,Mus musculus [14],Non-toxic
CCCCCc1ccc(C#Cc2nc(C(=O)OC)n([C@@H]3O[C@H](COC(C)=O)[C@@H](OC(C)=O)[C@H]3OC(C)=O)n2)cc1,inhibition,MIA PaCa-2 [2],inactive
COC(=O)c1nc(C#Cc2ccc(C(F)(F)F)cc2)nn1[C@@H]1O[C@H](COC(C)=O)[C@@H](OC(C)=O)[C@H]1OC(C)=O,inhibition,MIA PaCa-2 [2],inactive
NC(=O)c1nc(C#Cc2ccc(C(F)(F)F)cc2)nn1[C@@H]1O[C@H](CO)[C@@H](O)[C@H]1O,inhibition,MIA PaCa-2 [2],inactive
CCCc1ccc(C#Cc2nc(C(N)=O)n([C@@H]3O[C@H](CO)[C@@H](O)[C@H]3O)n2)cc1,inhibition,MIA PaCa-2 [2],inactive
Cc1ccc(C#Cc2nc(C(N)=O)n([C@@H]3O[C@H](CO)[C@@H](O)[C@H]3O)n2)cc1,inhibition,MIA PaCa-2 [2],inactive
